The results in this text go back to ChEMBL document CHEMBL1157134, “Liposomal formulation of retinoids designed for enzyme triggered release” (J Med Chem, 2010).

Data set [1] relates to HT-29. Description: Cytotoxicity against human HT-29 cells after 48 hrs by MTT assay in presence of Agkistrodon piscivorus piscivorus venom sPLA2. It counts as functional, cell-based. Conditions: HT-29, 48 h. Summed up:
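HT-29 cells (McCoy's 5A, 10% fetal calf serum) plated at 1 × 10⁴ cells/well 24 h before dosing. Liposomal prodrugs diluted in PBS, lipid concentration set by phosphorus analysis; snake venom sPLA₂ added to a final 5 nM. Cells exposed for 24 h, washed, then kept in complete medium another 48 h. Viability read by MTT, mean ± SD, n ≥ 3.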

Another data set relates to COLO 205. Description: Cytotoxicity against human COLO205 cells after 48 hrs by MTT assay. Format: functional, cell-based. Conditions: COLO 205, 48 h. An outline of the steps:
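Colo205 cells grown in RPMI 1640 with 10% fetal calf serum and 1% Pen-Strep at 5% CO₂, seeded at 2 × 10⁴ cells/well 24 h before treatment. Dosing used conditioned medium carrying about 100 ng/mL sPLA₂ IIA. Exposure was 24 h, then a wash and 48 h in complete medium before MTT. Reported as mean ± SD, n = 3 or more.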

The subject of data set [2] is HT-29. Nature of the data set: Cytotoxicity against human HT-29 cells after 48 hrs by MTT assay. It counts as functional, cell-based. Conditions: HT-29, 48 h. An outline of the steps:
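HT-29 cells grown in McCoy's 5A with 10% fetal calf serum and 1% Pen-Strep, seeded at 1 × 10⁴ cells/well 24 h before dosing. Tested with or without snake (Agkistrodon piscivorus piscivorus) venom sPLA₂ at 5 nM final. Exposure was 24 h, then a wash and 48 h in complete medium before MTT viability. Mean ± SD, n = 3 or more.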

Data set [3] is described as follows: Cytotoxicity against human MT3 cells after 48 hrs by MTT assay. It counts as functional, cell-based. Particulars: MT-3, 48 h. An outline of the steps: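 MT-3 breast cancer cells grown in RPMI 1640 with 10% fetal calf serum and 1% Pen-Strep at 5% CO₂, plated at 1 × 10⁴ cells/well 24 h ahead. Retinoids were given in DMSO/water, final DMSO ≤0.5%. Exposure was 24 h, then a wash and 48 h in complete medium before MTT. Mean ± SD, n = 3.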

A short description of data set [4]: Inhibition of sPLA2 from Naja mossambica mossambica by fluorescence technique.
Data set [5] can be described thus: Stability assessed as compound degradation after 48 hrs by MALDI-TOF MS analysis in presence of Agkistrodon piscivorus piscivorus venom sPLA2. It counts as ADME. An outline of the steps:
(§1)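 Incubated with purified snake venom sPLA₂ at 37 °C, stirred and shielded from light, for 48 h. Extracts mixed with DHB matrix (DPPG included) and analysed by MALDI-TOF MS for remaining prodrug.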

Data set [6] is described as follows: Stability assessed as compound degradation after 48 hrs by MALDI-TOF MS analysis in presence of Naja mossambica mossambica venom sPLA2. It counts as ADME. An outline of the steps:
as §1

As to `CCCCCCCCCCCCCCCCCCOC[C@H](COP(=O)(O)OC[C@H](O)CO)OC(=O)CCCCCCCCCCCCCCCCC`, the IC50 with HT-29 [1] is 9 µM; with COLO 205 it was 33 µM; in the data set on HT-29 [2], above 200 µM.
Turning to `CCCCCCCCCCCCCCCCCC(=O)OC[C@H](COP(=O)(O)OC[C@H](O)CO)OC(=O)CCCCCCCCCCCCCCCCC`, the IC50 in the data set on HT-29 [1] is 25 µM; in the data set on COLO 205, 54 µM; in the data set on HT-29 [2], above 200 µM.
As to `CCCCCCCCc1ccc(-c2ccc(C(=O)OCCCCCC(=O)O)cc2)cc1`, the IC50 in data set [3] was 14 µM; in the data set on COLO 205 it was 127 µM; with HT-29 [2], above 200 µM.
For the compound `CCCCCCCCCCCCCCCCCC(=O)OC[C@@H](O)COP(=O)(O)OCC(O)CO` (some centres not stated), the IC50 with COLO 205 is 22 µM; with HT-29 [2], 7 µM.
In the case of `CC1=C(/C=C/C(C)=C/C=C/C(C)=C/C(=O)OCCCCCC(=O)O)C(C)(C)CCC1`, the IC50 amounted to 8 µM in data set [4], 17 µM in data set [3], 17 µM with COLO 205 and 3.6 µM in the data set on HT-29 [2]. This compound also returned a Ki in data set [4] of 6 µM.
Turning to `CCCCCCCCCCCCCCCCCCOC[C@@H](O)COP(=O)(O)OC[C@@H](O)CO`, the IC50 in the data set on COLO 205 amounted to 25 µM; in the data set on HT-29 [2], 11 µM.
Turning to `CCCCCCCCCCCCCCCCCC(=O)OC[C@H](COP(=O)([O-])OC[C@@H](O)CO)OC(=O)CCCCCOC(=O)c1ccc(-c2ccc(CCCCCCCC)cc2)cc1.[Na+]`, the IC50 with HT-29 [1] is 8 µM; in the data set on COLO 205, 19 µM; in the data set with HT-29 [2] it was above 200 µM. In addition, the Stability entry in data set [5] and in data set [6] was “Unstable” each time.
`CCCCCCCCCCCCCCCCCCOC[C@H](COP(=O)([O-])OC[C@@H](O)CO)OC(=O)CCCCCOC(=O)c1ccc(-c2ccc(CCCCCCCC)cc2)cc1.[Na+]`: the IC50 with HT-29 [1] was 3 µM; in the data set with COLO 205 it was 7 µM; in the data set on HT-29 [2], above 200 µM. For the same compound, the Stability entry in data set [5] and in data set [6] was “Unstable” throughout.
Regarding `CCCCCCCCCCCCCCCCCC(=O)OC[C@H](COP(=O)([O-])OC[C@@H](O)CO)OC(=O)CCCCCOC(=O)/C=C(C)/C=C/C=C(C)/C=C/C1=C(C)CCCC1(C)C.[Na+]`, the figures for the half-inhibitory concentration (IC50) in the data set on HT-29 [1], with COLO 205 and in the data set on HT-29 [2] were 6 µM, 12 µM and above 200 µM, respectively. Further, the Stability entry in data set [5] and in data set [6] was “Unstable” throughout.
For the compound `CCCCCCCCCCCCCCCCCCOC[C@H](COP(=O)([O-])OC[C@@H](O)CO)OC(=O)CCCCCOC(=O)/C=C(C)/C=C/C=C(C)/C=C/C1=C(C)CCCC1(C)C.[Na+]`, the figures for the IC50 in the data set on HT-29 [1], in the data set on COLO 205 and in the data set on HT-29 [2] were 7 µM, 16 µM and above 200 µM, respectively. Further, in data set [5], the Stability result is listed as “Unstable”.
Turning to `CCCCCCCCc1ccc(-c2ccc(C(=O)O)cc2)cc1`, the half-inhibitory concentration (IC50) is 51 µM in data set [3], above 200 µM with COLO 205 and above 200 µM in the data set on HT-29 [2].
With `CCCCCCCCCCCCCCCCCC(=O)O` [STEARIC ACID], the IC50 with COLO 205 and in the data set with HT-29 [2] was above 200 µM throughout.
On to `CC1=C(/C=C/C(C)=C/C=C/C(C)=C/C(=O)O)C(C)(C)CCC1` [TRETINOIN], for which the IC50 turned out to be 15 µM in data set [4], 30 µM in data set [3], 37 µM with COLO 205 and 4.3 µM with HT-29 [2]. Further, in data set [4], affinity was put at a Ki of 11 µM.
